The text below walks through data of ChEMBL document CHEMBL1143111, “Synthesis and antimicrobial activity of novel C-linked imidazole glycoconjugates” (Bioorg Med Chem Lett, 2008).

In brackets after ≈: the same amount, converted by molar mass. Activity calls are given as the source filed them. The rule behind the calls is not given here.

The subject of one experiment is Pseudomonas aeruginosa. Put plainly: Antibacterial activity against Pseudomonas aeruginosa by broth dilution method. Type of experiment: functional. In outline:
(§1)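 Compounds and reference drugs were dissolved as stocks in 50% DMSO–water, then serially diluted twofold with culture medium, with bacterial inoculum added […], and the MIC was determined. Only compounds that gave a growth-inhibition zone in a prior agar cup diffusion screen went on to this broth dilution test.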
In general terms: Broth dilution looks for growth in wells or tubes with falling amounts of substance.

The subject of another experiment is Staphylococcus aureus. Put plainly: Antibacterial activity against Staphylococcus aureus by broth dilution method. Type of experiment: functional. In outline:
as §1

The test system of experiment [1] is Staphylococcus epidermidis. Put plainly: Antibacterial activity against Staphylococcus epidermidis by broth dilution method. It counts as functional. In outline: as §1
The next experiment relates to Aspergillus niger. Put plainly: Antifungal activity against Aspergillus niger by agar cup diffusion method. Type of experiment: functional, organism-based.
A further experiment has as its system Bacillus subtilis. Briefly: Antibacterial activity against Bacillus subtilis by broth dilution method. It counts as functional. In outline: as §1
Another experiment has as its system Klebsiella pneumoniae. Briefly: Antibacterial activity against Klebsiella pneumoniae by broth dilution method. Type of experiment: functional. In outline: as §1
The test system of another experiment is Candida albicans. Briefly: Antifungal activity against Candida albicans by agar cup diffusion method. Type of experiment: functional, organism-based.
Another experiment relates to Rhizopus arrhizus. Put plainly: Antifungal activity against Rhizopus oryzae by agar cup diffusion method. Type of experiment: functional, organism-based.
Another experiment deals with Escherichia coli. Briefly: Antibacterial activity against Escherichia coli by broth dilution method. It counts as functional. The procedure, abridged: as §1
A further experiment relates to Saccharomyces cerevisiae. Briefly: Antifungal activity against Saccharomyces cerevisiae by agar cup diffusion method. It counts as functional, organism-based.
A short description of experiment [2]: Inhibition of bovine N-acetyl-beta-D-glucosaminidase. Also on record: species or system Bos taurus.

As a reminder, the MIC is the lowest concentration that inhibits growth of the organism. A high value points to weaker potency. On to `OC[C@@H](O)[C@@H](O)[C@@H](O)[C@H](O)c1nc(-c2ccccc2)c(-c2ccccc2)n1Cc1ccccc1`, for which the MIC (against Pseudomonas aeruginosa; in the experiment on Staphylococcus aureus; in experiment [1]; against Bacillus subtilis; in the experiment with Klebsiella pneumoniae; in the experiment on Escherichia coli) was 75 µg/mL (≈ 163 µM) throughout. Also, the outcome with Aspergillus niger, in the experiment on Candida albicans, in the experiment on Rhizopus arrhizus and with Saccharomyces cerevisiae was inactive.
Take `CC1(C)OC[C@H](c2nc(-c3ccccc3)c(-c3ccccc3)n2-c2ccc(F)cc2)O1`: the MIC amounted to 37.5 µg/mL (≈ 90.5 µM) against Pseudomonas aeruginosa; 75 µg/mL (≈ 181 µM) against Staphylococcus aureus; 75 µg/mL (≈ 181 µM) in [1]; 75 µg/mL (≈ 181 µM) against Bacillus subtilis; 75 µg/mL (≈ 181 µM) against Klebsiella pneumoniae; 37.5 µg/mL (≈ 90.5 µM) in the experiment on Escherichia coli. Further, the outcome with Aspergillus niger, with Candida albicans, in the experiment on Rhizopus arrhizus and with Saccharomyces cerevisiae was inactive.
In the case of `CC1(C)OC(c2nc(-c3ccccc3)c(-c3ccccc3)n2Cc2ccccc2)[C@H]([C@@H](O)[C@H]2COC(C)(C)O2)O1` (some centres not stated), the MIC came to 37.5 µg/mL (≈ 69.4 µM) against Pseudomonas aeruginosa; 75 µg/mL (≈ 139 µM) with Staphylococcus aureus; 150 µg/mL (≈ 277 µM) in experiment [1]; 75 µg/mL (≈ 139 µM) in the experiment with Bacillus subtilis; 75 µg/mL (≈ 139 µM) with Klebsiella pneumoniae; 75 µg/mL (≈ 139 µM) with Escherichia coli. The result in the experiment on Aspergillus niger, in the experiment with Candida albicans, in the experiment with Rhizopus arrhizus and in the experiment on Saccharomyces cerevisiae was inactive.
For `Cc1cccc(-n2c(C3OC(C)(C)O[C@H]3[C@@H](O)[C@H]3COC(C)(C)O3)nc(-c3ccccc3)c2-c2ccccc2)c1` (some centres not stated), the MIC in the experiment on Pseudomonas aeruginosa came to 37.5 µg/mL (≈ 69.4 µM); in the experiment with Staphylococcus aureus it was 150 µg/mL (≈ 277 µM); in experiment [1], 75 µg/mL (≈ 139 µM); in the experiment with Bacillus subtilis, 150 µg/mL (≈ 277 µM); in the experiment with Klebsiella pneumoniae, 150 µg/mL (≈ 277 µM); against Escherichia coli, 75 µg/mL (≈ 139 µM). For the same compound, the result in the experiment with Aspergillus niger, with Candida albicans, in the experiment with Rhizopus arrhizus and in the experiment on Saccharomyces cerevisiae was inactive.
For `Cc1ccc(-n2c([C@H]3COC(C)(C)O3)nc(-c3ccccc3)c2-c2ccccc2)cc1`, the MIC with Pseudomonas aeruginosa amounted to 150 µg/mL (≈ 365 µM); in the experiment on Staphylococcus aureus it was 150 µg/mL (≈ 365 µM); in [1], 75 µg/mL (≈ 183 µM); against Bacillus subtilis it was 150 µg/mL (≈ 365 µM); against Klebsiella pneumoniae it was 75 µg/mL (≈ 183 µM); against Escherichia coli it was 75 µg/mL (≈ 183 µM). Also, the result in the experiment on Aspergillus niger, in the experiment on Candida albicans, with Rhizopus arrhizus and in the experiment on Saccharomyces cerevisiae was inactive.
Consider `CC1(C)OC(c2nc(-c3ccccc3)c(-c3ccccc3)n2-c2ccc(F)cc2)[C@H]([C@@H](O)[C@H]2COC(C)(C)O2)O1` (some centres not stated), for which the MIC in the experiment with Pseudomonas aeruginosa came to 75 µg/mL (≈ 138 µM); with Staphylococcus aureus it was 150 µg/mL (≈ 275 µM); in [1] it was 150 µg/mL (≈ 275 µM); in the experiment on Bacillus subtilis, 150 µg/mL (≈ 275 µM); against Klebsiella pneumoniae, 75 µg/mL (≈ 138 µM); against Escherichia coli, 75 µg/mL (≈ 138 µM). Further, the result in the experiment with Aspergillus niger, with Candida albicans, in the experiment with Rhizopus arrhizus and in the experiment with Saccharomyces cerevisiae was inactive.
As for `Cc1ccc(-n2c([C@H]3O[C@@H]4OC(C)(C)O[C@@H]4[C@H]4OC(C)(C)O[C@H]43)nc(-c3ccccc3)c2-c2ccccc2)cc1`, the MIC in the experiment with Pseudomonas aeruginosa amounted to 75 µg/mL (≈ 139 µM); in the experiment with Staphylococcus aureus, 37.5 µg/mL (≈ 69.6 µM); in [1] it was 75 µg/mL (≈ 139 µM); against Bacillus subtilis it was 37.5 µg/mL (≈ 69.6 µM); with Klebsiella pneumoniae, 75 µg/mL (≈ 139 µM); in the experiment on Escherichia coli, 75 µg/mL (≈ 139 µM). For the same compound, the result in the experiment on Aspergillus niger, with Candida albicans, in the experiment with Rhizopus arrhizus and in the experiment with Saccharomyces cerevisiae was inactive.
The Ki is a dissociation constant, usually derived from enzyme kinetics or from competition with a known ligand. Higher therefore signals weaker binding. Compound `CC(=O)N[C@H]1c2nc(CC(=O)O)cn2[C@H](CO)[C@H](O)[C@@H]1O` [NAGSTATIN] came in with a Ki in experiment [2] of 4 nM.
On to `CN[C@@H]1[C@H](O[C@H]2[C@H](O[C@H]3[C@H](O)[C@@H](O)[C@H](N=C(N)N)[C@@H](O)[C@@H]3N=C(N)N)O[C@@H](C)[C@]2(O)C=O)O[C@@H](CO)[C@H](O)[C@H]1O` (stereo in doubt) [STREPTOMYCIN], for which the MIC with Pseudomonas aeruginosa came out at 3.12 µg/mL (≈ 5.37 µM); in the experiment on Staphylococcus aureus it was 1.56 µg/mL (≈ 2.69 µM); in experiment [1], 1.56 µg/mL (≈ 2.69 µM); in the experiment with Bacillus subtilis, 6.25 µg/mL (≈ 10.7 µM); against Klebsiella pneumoniae, 3.12 µg/mL (≈ 5.37 µM); in the experiment with Escherichia coli, 2.35 µg/mL (≈ 4.04 µM).
In the case of `Cc1ccc(-n2c(C3OC(C)(C)O[C@H]3[C@@H](O)[C@H]3COC(C)(C)O3)nc(-c3ccccc3)c2-c2ccccc2)cc1` (some centres not stated), the MIC in the experiment with Pseudomonas aeruginosa turned out to be 75 µg/mL (≈ 139 µM); in the experiment on Staphylococcus aureus, 75 µg/mL (≈ 139 µM); in [1] it was 150 µg/mL (≈ 277 µM); in the experiment with Bacillus subtilis it was 75 µg/mL (≈ 139 µM); in the experiment on Klebsiella pneumoniae, 75 µg/mL (≈ 139 µM); against Escherichia coli, 75 µg/mL (≈ 139 µM). Besides, the result with Aspergillus niger, with Candida albicans, in the experiment on Rhizopus arrhizus and in the experiment with Saccharomyces cerevisiae was inactive.
As to `CC1(C)O[C@H]2O[C@H](c3nc(-c4ccccc4)c(-c4ccccc4)n3Cc3ccccc3)[C@H](O)[C@H]2O1`, the MIC in the experiment on Pseudomonas aeruginosa was determined as 37.5 µg/mL (≈ 80 µM); with Staphylococcus aureus, 150 µg/mL (≈ 320 µM); in experiment [1], 150 µg/mL (≈ 320 µM); with Bacillus subtilis, 150 µg/mL (≈ 320 µM); with Klebsiella pneumoniae it was 75 µg/mL (≈ 160 µM); with Escherichia coli, 150 µg/mL (≈ 320 µM). The result in the experiment with Aspergillus niger, in the experiment with Candida albicans, in the experiment with Rhizopus arrhizus and in the experiment with Saccharomyces cerevisiae was inactive.
